This is an account of results in PubChem BioAssay.

Test [1] can be described thus: inhibitors of TNFa-induced NFkB p65 translocation, primary screen, imaging, HUVEC, MLSMR starter and 10KST1 sets (AID 438;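 active means inhibition above 20% together with a positive visual image hit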;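 further: compound added about 3h40 before a 20 min TNFalpha stimulation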;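 on inhibition: signal is the nuclear over cytoplasmic p65 intensity ratio per well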). Particulars: HUVEC TNFa-induced p65 nuclear translocation; cell count: measured here: nuclei count (cytotoxicity indicator), at 2.08 µM; inhibition: at 2 µM, stronger effect = higher value, 0% TNFa-plus-vehicle, 100% no-TNFa wells.
Test [2] is described as follows: inhibitors of mutant huntingtin aggregation, primary screen, imaging, exon1htt(103Q)mCFP cells, high-content imaging (AID 483;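 active means visual image review flags a hit and inhibition of aggregation exceeds 20%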;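 further: compound exposure lasted 3 days before fixation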;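 on nuclei count: percent of the per-plate median nuclei count of sample wells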). Particulars: exon1htt(103Q)mCFP cell line, aggregate imaging, at 2 µM; inhibition of aggregation: stronger effect = higher value; nuclei count: measured here: cell count, toxicity.
Test [3] can be described thus: inhibitors of E-selectin induction by TNFa, primary screen, imaging, HUVEC, immunofluorescence, MLSMR starter and 10KST1 sets (AID 487;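 active means visually confirmed hit in the image check and inhibition above 20%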;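 on inhibition: signal is fraction of cell area covered by stained E-selectin grains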;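 on nuclei count: 100% = median nuclei count of all wells on the same plate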). As to conditions: HUVEC TNFalpha-induced E-selectin immunofluorescence imaging, at 2 µM; inhibition: stronger effect = higher value; nuclei count: measured here: cell number, toxicity.
For test [4], the target named is Voltage-gated potassium channel subunit beta-2 (Rattus norvegicus) (UniProt P62483). Description: KvBeta enzyme negative modulators, primary screen, biochemical, NADPH fluorescence (AID 622;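 active means fluorescence slope higher than the sample average by over 3 SD, cut at about -0.22 in these data, passing the limit was not always enough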;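 further: slope of raw intensity against log time taken from 70 to 1610 s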). Particulars: recombinant KvBeta, 4-cyanobenzaldehyde reduction, at 10 µM, stronger effect = higher value.
Chain of Voltage-gated potassium channel subunit beta-2 (Rattus norvegicus) (P62483 whole entry, looked up): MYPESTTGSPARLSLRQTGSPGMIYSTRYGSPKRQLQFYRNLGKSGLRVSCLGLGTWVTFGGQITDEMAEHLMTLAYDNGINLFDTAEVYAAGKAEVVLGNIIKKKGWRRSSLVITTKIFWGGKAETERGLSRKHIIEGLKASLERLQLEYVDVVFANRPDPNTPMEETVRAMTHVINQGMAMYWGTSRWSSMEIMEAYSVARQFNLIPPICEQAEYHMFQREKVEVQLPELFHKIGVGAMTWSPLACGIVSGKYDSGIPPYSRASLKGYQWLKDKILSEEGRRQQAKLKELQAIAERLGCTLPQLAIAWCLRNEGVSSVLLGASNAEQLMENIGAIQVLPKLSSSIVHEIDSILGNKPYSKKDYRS
For test [5] the target is unchanged. As to the kind of experiment: KvBeta positive modulators, primary screen, biochemical, NADPH fluorescence (AID 623;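 active means NADPH fluorescence slope more negative than the mean of all samples by about 3 SD, 99.7% confidence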;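 further: fluorescence intensity change per second fitted from 20 to 320 s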). As to conditions: Recombinant KvBeta, NADPH fluorescence decrease slope, 10 min; at 10 µM; stronger effect = lower value.
The target in test [6] is Alpha-2C adrenergic receptor (Homo sapiens) (UniProt P18825). As to the kind of experiment: modulators of alpha2C/GIRK thallium flux, primary screen, cell-based, HEK293 alpha2C/GIRK1/2 (AID 624;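 active means fluorescence slope after compound addition differing from the mean of all screened samples at 99.7% confidence, in either direction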;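 further: slope of fluorescence ratio to pre-addition baseline per second over 15 to 24 s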). As to conditions: thallium flux BTC fluorescence, at 10 µM, actives lie on both sides.
Chain of Alpha-2C adrenergic receptor (Homo sapiens) (P18825 whole entry, looked up): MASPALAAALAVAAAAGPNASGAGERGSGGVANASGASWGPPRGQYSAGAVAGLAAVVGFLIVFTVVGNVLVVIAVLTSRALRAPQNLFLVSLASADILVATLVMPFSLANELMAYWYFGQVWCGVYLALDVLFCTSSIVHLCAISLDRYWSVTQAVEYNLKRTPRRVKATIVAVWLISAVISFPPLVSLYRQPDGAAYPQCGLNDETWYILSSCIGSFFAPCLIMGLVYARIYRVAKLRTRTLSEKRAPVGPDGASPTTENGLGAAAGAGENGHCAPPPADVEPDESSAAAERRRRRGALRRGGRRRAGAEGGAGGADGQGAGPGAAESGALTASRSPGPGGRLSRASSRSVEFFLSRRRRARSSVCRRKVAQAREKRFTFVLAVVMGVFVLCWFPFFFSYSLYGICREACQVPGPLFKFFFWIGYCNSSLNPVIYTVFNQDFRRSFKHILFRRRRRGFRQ
Test [7] can be described thus: inhibitors of larval lipid processing in zebrafish, primary screen, whole organism, PED6 fluorescence, gall bladder and intestine (AID 686;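 active means a full or partial loss of lipid-probe fluorescence in the fish gall bladder, intestine or both, judged by eye; inactive means no fluorescence loss, or compound toxic to the fish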;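 further: larvae 5 to 7 days old with five fish per well; signal comes from phospholipase A2 cleavage of quenched PED6 carried via bile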). As to conditions: Zebrafish larvae PED6 lipid processing, fluorescence scoring; screened at 20 µM (by protocol). An outline of the steps: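 System: live zebrafish larvae aged 5-7 days, whole organism; measure: graded gall bladder and intestinal fluorescence inhibition per well; incubation: overnight exposure; reagent: ingested quenched lipid PED6 at 100 nM; signal: By-eye fluorescence microscopy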

A short description of test [8]: inhibitors of Sendai virus-induced IRF3 signaling, primary screen, TLR/RLR signaling modifier project, cell-based, Sendai virus stimulus, luciferase, 10K MLSCN set (AID 602276;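 active means inhibition at or above 50% at 10 µM; inactive means inhibition below 50%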;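 further: firefly luciferase from ISG56 promoter only with Renilla not read in this screen; 0% = Sendai virus plus DMSO and 100% = medium plus DMSO without virus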). Particulars: HEK293 RL24 IRF3 luciferase reporter, at 10 µM, stronger effect = higher value. (A reporter such as luciferase makes a cellular process visible.)
A short description of test [9]: inhibitors of poly I:C-induced TLR3 signaling, primary screen, cell-based, poly I:C stimulus, luciferase, 10K MLSCN set (AID 602277). As to conditions: HEK293-TLR3 RL24 IRF3 luciferase reporter, at 10 µM, stronger effect = higher value.

One may read the inhibition as the drop in the measured response relative to a control, in per cent.

The source made the active and inactive calls.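 How the source made its calls, unless noted: active means inhibition of the reporter signal at or above 50%; inactive means inhibition below 50%.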

Regarding `CC1CN(C(=O)CSc2ncnc3sccc23)CC(C)O1` (stereo not drawn), in test [1], the cell count was determined as 356. The inhibition was -0.9% (inactive) in test [1], -1.1% (inactive) in [3], 10.7% (inactive) in test [8] and 11% (inactive) in test [9]. Moreover, in test [2], the inhibition of aggregation was -13.4% (inactive). Further, the nuclei count was 98.3% in [2] and 102% in test [3]. The fluorescence slope in test [4] was -0.469 (inactive). Moreover, in test [5], the NADPH fluorescence slope is -2.6e-05 (inactive). The slope in test [6] was 0.0052 (inactive). In [7], the compound was called inactive.

Consider `COc1ccccc1NC(=O)NCc1ccc2c(c1)OCO2`, for which, in test [1], the cell count was 361. Besides, the inhibition in test [1] was -9.8% (inactive); in [3], 37.9% (inactive); in test [8], 10.7% (inactive); in [9] it was 17.5% (inactive). Moreover, in test [2], the inhibition of aggregation is 25.8% (inactive). Moreover, the nuclei count in test [2] is 97%; in test [3] it was 78.8%. The fluorescence slope in [4] is -0.341 (inactive). Besides, the NADPH fluorescence slope in test [5] is -2.6e-05 (inactive). Besides, the slope in test [6] is 0.0055 (inactive). In addition, in [7], the compound was classed as inactive.

Consider `COc1ccc(C/C(O)=C(\C#N)c2nc3ccccc3s2)cc1`, for which the cell count in test [1] turned out to be 783. For the same compound, the inhibition was -1.1% (inactive) in [1], -15.3% (inactive) in test [3], 0.322% (inactive) in [8] and 6.03% (inactive) in [9]. Also, the inhibition of aggregation in test [2] is 2.2% (inactive). The figures for the nuclei count in test [2] and in test [3] were 98.5% and 111%, respectively. Besides, the fluorescence slope in test [4] was -0.378 (inactive). For the same compound, in test [5], the NADPH fluorescence slope is -3.1e-05 (inactive). In addition, the slope in [6] was 0.0036 (inactive). In addition, in test [7], the outcome was “inactive; toxic”.

As for `COCCN(CCOC)C(=O)CCn1c(=O)oc2ccccc21`, in [1], the cell count was found to be 589. Also, the inhibition in [1] was 3.3% (inactive); in test [3], 37.7% (inactive); in [8] it was 17.5% (inactive); in [9], 8.78% (inactive). The inhibition of aggregation in [2] was 2.1% (inactive). In addition, the figures for the nuclei count in test [2] and in [3] were 107% and 100%, respectively. Moreover, the fluorescence slope in [4] was -0.462 (inactive). Besides, in test [5], the NADPH fluorescence slope was -5.7e-05 (inactive). The slope in [6] is 0.00623 (inactive). In addition, the call in [7] was inactive.

Take `O=C(O)CCC(=O)NC1CCCCC1NC(=O)CCC(=O)O` (stereo not drawn): in [1], the cell count amounted to 488. The inhibition in test [1] is 4% (inactive); in test [3] it was -189% (inactive); in test [8] it was 5.12% (inactive); in [9], 3.98% (inactive). Further, the inhibition of aggregation in test [2] is -8.6% (inactive). The nuclei count amounted to 104% in test [2] and 129% in test [3]. For the same compound, the fluorescence slope in [4] was -0.394 (inactive). In test [5], the NADPH fluorescence slope was -6.2e-05 (inactive). For the same compound, in test [6], the slope was 0.00623 (inactive). Besides, the call in test [7] was inactive.

With `CCOc1ccccc1N1CC(O)=C(c2nc3ccccc3s2)C1=N`, the cell count in test [1] is 348. The inhibition in test [1] is -0.8% (inactive); in test [3], -69.5% (inactive); in test [8] it was -19.5% (inactive); in [9], 55.4% (active). Further, in test [2], the inhibition of aggregation is 0.2% (inactive). Also, the nuclei count in test [2] was 97.7%; in test [3], 92%. In test [4], the fluorescence slope was -0.291 (inactive). Also, the NADPH fluorescence slope in [5] was -3.9e-05 (inactive). For the same compound, in [6], the slope was 0.00531 (inactive). In test [7], the compound was called inactive.

Turning to `O=C(CN1CCN(Cc2ccc3c(c2)OCO3)CC1)N1CCc2[nH]c3ccc(F)cc3c2C1`, in test [1], the cell count is 687. The inhibition in test [1] was 13.9% (inactive); in test [3] it was 34.4% (inactive); in test [8] it was 12% (inactive); in test [9] it was 4.08% (inactive). In [2], the inhibition of aggregation was 6.4% (inactive). For the same compound, the nuclei count in test [2] is 96.6%; in test [3], 101%. Also, the fluorescence slope in test [4] was -0.409 (inactive). Also, in test [5], the NADPH fluorescence slope is -6.8e-05 (inactive). For the same compound, in test [6], the slope was 0.00435 (inactive). In addition, the call in test [7] was inactive.

`N#Cc1ccc(CSc2nnc(-c3ccccn3)n2-c2ccccc2)cc1`: the cell count in [1] amounted to 363. Moreover, the inhibition in test [1] was 5.8% (inactive); in [3], -10.3% (inactive); in [8], 11.1% (inactive); in test [9] it was 9.06% (inactive). Further, in test [2], the inhibition of aggregation is 10.4% (inactive). Moreover, the figures for the nuclei count in [2] and in [3] were 91.3% and 112%, respectively. Also, the fluorescence slope in test [4] is -0.426 (inactive). Moreover, the NADPH fluorescence slope in [5] was -1.1e-05 (inactive). Further, the slope in test [6] is 0.00569 (inactive). Besides, the outcome in test [7] was “active; weak signal in gallbladder and intestine”.

For `Cc1cc(NC(=O)CS(=O)(=O)c2cn(Cc3ccccc3Cl)c3ccccc23)no1`, the cell count in test [1] came to 767. Also, the inhibition in [1] is -27.1% (inactive); in test [3] it was 67.2% (active); in [8] it was 7.87% (inactive); in [9], 2.26% (inactive). Also, the inhibition of aggregation in [2] was 0.3% (inactive). The nuclei count in test [2] came out at 98.5%; in test [3] it was 83.3%. The fluorescence slope in test [4] is -0.323 (inactive). For the same compound, in test [5], the NADPH fluorescence slope was -2.3e-05 (inactive). The slope in test [6] is 0.00422 (inactive). Further, the call in test [7] was inactive.

`COc1ccc(Cl)c(NC(=O)NCCN2CCN(c3ccccc3)CC2)c1`: the cell count in test [1] is 410. In addition, the inhibition in [1] was 1.8% (inactive); in test [3] it was -12.8% (inactive); in [8], 15.2% (inactive); in test [9], 23.5% (inactive). Further, in test [2], the inhibition of aggregation is 1% (inactive). Moreover, the results for the nuclei count in [2] and in test [3] were 99.5% and 119%, respectively. For the same compound, in [4], the fluorescence slope is -0.29 (inactive). Further, the NADPH fluorescence slope in test [5] was -1.7e-05 (inactive). In addition, in test [6], the slope is 0.00501 (inactive). Further, in test [7], the call was inactive.

Consider `O=C(Nc1ccc(-c2nc3ncccc3o2)cc1)c1ccc(Br)o1`, for which, in test [1], the cell count was determined as 340. In addition, the inhibition in test [1] was 25.6% (inactive); in test [3], 8.6% (inactive); in [8], -28.6% (inactive); in test [9], -98.2% (inactive). Further, in [2], the inhibition of aggregation is -3.8% (inactive). In addition, the nuclei count stood at 89.7% in [2] and 100% in test [3]. The fluorescence slope in [4] is -0.125 (active). The NADPH fluorescence slope in test [5] was -3.3e-06 (inactive). Besides, the slope in test [6] was 0.00525 (inactive). Further, in [7], the result was inactive.

For `CC1Cc2ccccc2N1CC(=O)NC(=O)NCc1ccco1` (stereo not drawn), the cell count in [1] came to 441. The inhibition in test [1] is -2.6% (inactive); in test [3], 2.3% (inactive); in test [8], 16.6% (inactive); in test [9] it was 19% (inactive). Also, the inhibition of aggregation in [2] is 9.8% (inactive). For the same compound, the nuclei count in test [2] is 91.7%; in test [3] it was 109%. Further, in test [4], the fluorescence slope is -0.436 (inactive). Besides, in [5], the NADPH fluorescence slope is -9.5e-06 (inactive). In addition, the slope in test [6] is 0.00524 (inactive). The outcome in [7] was inactive.

Turning to `CC(=O)N1CN(C2CCCC2)Cc2c1sc1c2CCCC1`, the cell count in [1] turned out to be 793. Moreover, the inhibition is -14% (inactive) in [1], 26.2% (inactive) in test [3], 5.21% (inactive) in test [8] and 20% (inactive) in test [9]. In addition, the inhibition of aggregation in test [2] was 11.7% (inactive). Further, the figures for the nuclei count in test [2] and in test [3] were 99.2% and 90.6%, respectively. The fluorescence slope in [4] was -0.433 (inactive). The NADPH fluorescence slope in [5] is -1.9e-07 (inactive). Moreover, the slope in [6] is 0.00682 (inactive). Further, in test [7], the outcome was inactive.

As for `CCCc1cc(=O)oc2cc(C)cc(OC(=O)c3ccco3)c12`, the cell count in test [1] is 298. The inhibition was -9% (inactive) in test [1], -170% (inactive) in test [3], -12.5% (inactive) in [8] and -18.4% (inactive) in [9]. In addition, in [2], the inhibition of aggregation was 14.4% (inactive). For the same compound, the nuclei count in [2] stood at 86%; in [3], 108%. The fluorescence slope in test [4] is -0.399 (inactive). For the same compound, in test [5], the NADPH fluorescence slope was -3.5e-05 (inactive). The slope in [6] is 0.00456 (inactive). The call in test [7] was inactive.
